Tests used:
recombinant hpol κ = details: cited from earlier work
[1] = test system: hpol κ-proficient HAP-1 cells; experiment: Clonogenic survival assay; type: cell-based, human; details: 250 μM TMZ alone, 1 h, 10 days culture
[2] = test system: hpol κ-deficient HAP-1 cells; experiment: Clonogenic survival assay; type: cell-based, human; details: 250 μM TMZ alone
[3] = test system: hpol κ-deficient HAP-1 cells; experiment: Alkaline comet assay; type: cell-based, human; details: 100 μM TMZ alone, 1 h
How it was run: (§1)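 100 000 HAP-1 cells per well, test compound 0.5 μM alone or with alkylating agent (100 μM), 1 h; DMSO control. Cells embedded in low-melting agarose (200–300 per well), lysed 1 h, alkaline unwinding (200 mM NaOH, 1 mM EDTA) 20 min RT, electrophoresis 21 V, 30 min, 4 °C, SYBR Gold stain. Read-out is % DNA in tail per cell; ≥20 cells per replicate, three biological replicates, mean ±SD.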

[4] = test system: hpol κ-proficient HAP-1 cells; experiment: Alkaline comet assay; type: cell-based, human; details: 100 μM TMZ alone, 1 h
How it was run: as §1

CC(C)c1ccc2c(c1)c(SC(C)(C)C)c(CC(C)(C)C(=O)O)n2Cc1ccc(Cl)cc1 [MK-886]
IC50 (recombinant hpol κ): tens of micromolar

Cn1nnc2c(C(N)=O)ncn2c1=O [TMZ, temozolomide, reference compound]
colonies formed relative to untreated cells [1]: ~ 75%
colonies formed relative to untreated cells [2]: less than 50%
DNA damage (% DNA in tail) over control [3]: significantly greater amount of DNA damage over control
DNA damage (% DNA in tail) over untreated cells [4]: approximately sevenfold

CCOc1nc2cccc(C(=O)OC(C)OC(=O)OC3CCCCC3)c2n1Cc1ccc(-c2ccccc2-c2nn[nH]n2)cc1 (stereo not drawn) [candesartan, candesartan cilexetil]
IC50 (recombinant hpol κ): tens of micromolar

Reference: publication PMC7357868 (ACS chemical biology, 2019)
